The RNAGym collection of RNA variant scans (doi:10.1002/anie.201605470)

B1: Osa-1-4 twister ribozyme (parent)
chain: CCGCCUAACACUGCCAAUGCCGGUCCCAAGCCCGGAUAAAAGUGGAGGGGGCGG

Variants of: B1
Assay: self-cleavage, relative activity (ratio to wild type); higher = more cleavage; co-transcriptional
Outline: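 Relative activity is the fraction cleaved divided by that of the wild-type ribozyme. The library came from a DNA template for a 54-nucleotide Oryza sativa twister ribozyme, doped at the 48 positions downstream of the cleavage site with 97 % wild-type base and 1 % of each other base. After 2 h of in vitro transcription at 37 °C with co-transcriptional self-cleavage, the RNA was reverse-transcribed with a template-switching oligonucleotide, amplified by PCR and deep-sequenced, and reads with or without upstream sequence gave the cleavage status.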

Variant	self-cleavage
G23C G50A	0.04
G23C G50C	0.04
G23C G50U	0.05
G23A G50U	0.3
G23A G50C	0.14
G23A G50A	0.23
G23U G47A	0.03
G23U G47U	0.04
G23U G47C	0.03
G22U U37A	0.93
G22U U37G	0.92
G22U U37C	0.55
G23A G53C	0.06
G23A G53U	0.11
G23A G53A	0.15
G23U G30U	0.02
G23U G30A	0.02
G23U G30C	0.03
G23A G54A	0.2
G23A G54U	0.41
G23A G54C	0.21
G23A U43G	0.09
G23A U43A	0.1
G23A U43C	0.09

Variant	self-cleavage
G23U G54C	0.08
G23U G54A	0.09
G23U G54U	0.2
G23A G48U	0.05
G23A G48A	0.05
G23A G48C	0.06
G23A G42U	0.05
G23A G42A	0.08
G23A G42C	0.07
G23U U18A	0.1
G23U U18C	0.1
G23U U18G	0.14
G23C G51C	0.03
G23C G51U	0.03
G23C G51A	0.05
G23U U24A	0.04
G23C G45C	0.03
G23C G45U	0.03
G23C G45A	0.04
G23A G44U	0.18
G23A G44A	0.15
G23A G44C	0.27
G23C G30U	0.02
G23C G30C	0.02

Variant	self-cleavage
G23C G30A	0.02
G23C G54U	0.06
G23C G54C	0.05
G23C G54A	0.06
G23U G35C	0.05
G23U G35A	0.04
G23U G35U	0.05
G23C G35C	0.06
G23C G35U	0.04
G23C G35A	0.04
G23A G30U	0.04
G23A G30C	0.04
G23A G30A	0.04
G23A G49U	0.06
G23A G49C	0.05
G23A G49A	0.06
G23U G53U	0.06
G23U G53C	0.03
G23U G53A	0.06
G23U G50C	0.05
G23U G50U	0.06
G23U G50A	0.05
G23C G42U	0.02
G23C G42A	0.05

Variant	self-cleavage
G23C G42C	0.05
G23C G34U	0.04
G23C G34C	0.04
G23C G34A	0.06
G23A U12G	0.07
G23A U12A	0.1
G23A U12C	0.08
G23U G51C	0.04
G23U G51U	0.04
G23U G51A	0.05
G23A G45C	0.05
G23A G45A	0.05
G23A G45U	0.06
G23C U24C	0.04
G23C U24A	0.03
G23C U24G	0.01
G23A G51A	0.09
G23A G51U	0.08
G23A G51C	0.07
G23C G49C	0.02
G23C G49A	0.03
G23C G49U	0.03
G23C U18C	0.14
G23C U18A	0.06

Variant	self-cleavage
G23C U18G	0.06
G23C G47A	0.03
G23C G47U	0.03
G23C G47C	0.03
G23C U12A	0.04
G23C U12C	0.04
G23C U12G	0.04
G23C G53A	0.04
G23C G53U	0.04
G23C G53C	0.02
G23C G48U	0.02
G23C G48A	0.02
G23C G48C	0.02
G23A U24C	0.05
G23A U24G	0.02
G23A U24A	0.09
G23C U37C	0.07
G23C U37A	0.04
G23C U37G	0.05
G22U U43A	0.12
G22U U43C	0.1
G22U U43G	0.08
G23U G42U	0.04
G23U G42C	0.03

Variant	self-cleavage
G23U G42A	0.05
G23A U18G	0.38
G23A U18A	0.59
G23A U18C	0.49
G23U G48U	0.03
G23U G48C	0.03
G23U G48A	0.02
G23C G44C	0.04
G23C G44A	0.04
G23C G44U	0.04
G23U G45A	0.04
G23U G45C	0.03
G23U G45U	0.03
G23U G49A	0.03
G23U G49C	0.03
G23U G49U	0.03
G23U U12A	0.05
G23U U12C	0.04
G23U U12G	0.05
G23A U37A	0.77
G23A U37C	0.72
G23A U37G	0.78
G23A G34U	0.07
G23A G34C	0.07

Variant	self-cleavage
G23A G34A	0.11
G23A G47C	0.06
G23A G47U	0.06
G23A G47A	0.07
G23U G34C	0.04
G23U G34A	0.04
G23U G34U	0.05
G23C U43A	0.05
G23C U43C	0.05
G23C U43G	0.06
G22U U18G	0.82
G23A G35U	0.13
G23A G35C	0.08
G23A G35A	0.14
G23C	0.05
G23A	0.8
G23U	0.18
G22U U24G	0.07
G22U U24C	0.06
G22U U24A	0.13
G23U G44U	0.06
G23U G44C	0.05
G23U G44A	0.04
